Activity calls are given as the source filed them. No cut-off for these calls is given here.
What was measured:
[1] = system: Plasma; test: Anticoagulant activity in human plasma by heptest; type: functional
Summary of the method: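 Heptest clot assay. Plasma (centrifuged 1800g, 10 min, used within 30 min) incubated with compound 2 min at 37 °C. Factor Xa added, 2 min at 37 °C, then clotting started with Recalmix; read on a ball coagulometer. Normal range 13–20 s; means of two determinations.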

[2] = system: Plasma; test: Anticoagulant activity in human plasma assessed as activated partial thromboplastin time; type: functional
Summary of the method: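 Pooled normal human plasma spiked with compound in PBS at 0.1 mg/mL (methods give a 0–100 μg/mL range); APTT elevation measured. Normal range 26–36 s. Values are means of two determinations.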

[3] = system: HUVEC; test: Antiangiogenic activity against HUVEC assessed as inhibition of endothelial cell tube formation on ECM-derived protein matrix at 100 uM by phase contrast microscopy; type: functional, cell-based; conditions: Homo sapiens
Summary of the method: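 HUVECs at passage 4–5 (70–80% confluent) suspended in EGM2 with all supplements except heparin at 4×10^5 cells/mL, mixed 1:1 with compound (final 10, 50, 100 μM), plated in triplicate on growth factor-reduced Matrigel. Incubated 18 h; tubes scored by phase-contrast microscopy. Untreated cells as control; one-way ANOVA with Dunnett's test.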

[4] = system: B16; test: Antitumor activity against mouse B16 cells transplanted in C57/BL6 mouse assessed as reduction in tumor volume at 15 mg/kg for 7 days measured on day 10; type: functional; conditions: read-out: TGI
Summary of the method: (§1)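 B16F1 cells grown in DMEM with 10% FCS, 5×10^5 cells in PBS implanted sc between the shoulder blades of C57 mice (n = 10). From day 3, compound given sc in PBS b.i.d. for 7 days at rotating sites. Tumors measured daily as l × w; p < 0.05 taken as significant.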

[5] = Half life in Sprague-Dawley rat at 10 mg/kg, iv; type: ADME, organism-based; parameters: dose 10 mg/kg, route intravenous; conditions: in vivo
Summary of the method: (§2)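 Male Sprague-Dawley rats (n = 2 per route), cannulated the day before. Compound given at 2.8 mg/mL in PBS: iv infusion over 5 min or sc between the scapulae, nominal 10 mg/kg. Arterial blood sampled up to 8 h into tubes with protease inhibitor, KF and EDTA; urine collected to 24 h. Plasma analyzed by LC-MS; noncompartmental analysis.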

[6] = molecular target: Fibroblast growth factor 2 (Homo sapiens, UniProt P09038); test: Binding affinity to FGF2 by surface plasmon-based solution affinity assay
Summary of the method: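 Surface plasmon resonance solution affinity assay on heparin-coated CM4 chips. FGF-2 binding run in HBS-EP containing 300 mM NaCl. Kd is the mean of at least duplicate measurements ± SD.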

[7] = system: Aorta; test: Inhibition of angiogenesis in Sprague-Dawley rat aortic endothelium at 50 uM; type: functional, tissue-based
Summary of the method: (§3)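 Sprague-Dawley rats (2–4 months old): bisected 1 mm thoracic aortic rings embedded in Matrigel in EBM-2 with 2% FCS, no heparin. Compound added in triplicate, medium replenished every 48 h. Microvessel sprouting scored semiquantitatively by two assessors up to day 8. One-way ANOVA with Dunnett's test.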

[8] = Toxicity in rat aortic endothelium assessed as microvessel sprouts at 10 and 50 uM after 6 or 7 days; type: tissue-based, Sprague-Dawley, Aorta; conditions: ex_vivo, 168 h
Summary of the method: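 Aortic ring viability check: on day 6 or 7, compound or medium was withdrawn and complete medium with VEGF (typically 10 ng/mL) was added for up to 7 more days. New microvessel sprouting was taken as a sign of viable tissue.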

[9] = molecular target: T1, Heparanase (Homo sapiens, UniProt Q9Y251); test: Inhibition of human recombinant heparanase
T1 sequence (Q9Y251 whole entry): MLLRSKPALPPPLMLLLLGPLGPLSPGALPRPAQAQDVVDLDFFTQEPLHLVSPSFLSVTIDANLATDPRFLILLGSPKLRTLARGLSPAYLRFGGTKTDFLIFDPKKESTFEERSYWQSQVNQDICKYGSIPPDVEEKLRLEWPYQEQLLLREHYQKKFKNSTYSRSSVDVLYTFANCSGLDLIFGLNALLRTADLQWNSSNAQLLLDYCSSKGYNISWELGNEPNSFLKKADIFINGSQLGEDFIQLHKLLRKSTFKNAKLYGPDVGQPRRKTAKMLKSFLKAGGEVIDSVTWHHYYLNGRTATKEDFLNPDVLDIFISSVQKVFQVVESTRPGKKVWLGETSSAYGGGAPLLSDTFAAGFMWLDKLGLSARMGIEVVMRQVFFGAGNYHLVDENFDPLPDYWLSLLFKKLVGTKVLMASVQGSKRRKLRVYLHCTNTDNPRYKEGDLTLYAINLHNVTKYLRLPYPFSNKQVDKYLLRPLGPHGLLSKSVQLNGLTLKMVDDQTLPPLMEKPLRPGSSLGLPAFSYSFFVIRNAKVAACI
Summary of the method: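 Recombinant human heparanase assayed by ultrafiltration with 3H-labelled heparan sulfate as substrate (Km = 1.64 μM). Ki values with standard error were derived from inhibition response curves.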

[10] = Half life in Sprague-Dawley rat at 10 mg/kg, sc; type: ADME, organism-based; parameters: dose 10 mg/kg, route subcutaneous; conditions: in vivo; summary of the method: as §2
[11] = molecular target: T2, Vascular endothelial growth factor A, long form (Homo sapiens, UniProt P15692); test: Binding affinity to VEGF by surface plasmon-based solution affinity assay
T2 sequence (P15692 whole entry): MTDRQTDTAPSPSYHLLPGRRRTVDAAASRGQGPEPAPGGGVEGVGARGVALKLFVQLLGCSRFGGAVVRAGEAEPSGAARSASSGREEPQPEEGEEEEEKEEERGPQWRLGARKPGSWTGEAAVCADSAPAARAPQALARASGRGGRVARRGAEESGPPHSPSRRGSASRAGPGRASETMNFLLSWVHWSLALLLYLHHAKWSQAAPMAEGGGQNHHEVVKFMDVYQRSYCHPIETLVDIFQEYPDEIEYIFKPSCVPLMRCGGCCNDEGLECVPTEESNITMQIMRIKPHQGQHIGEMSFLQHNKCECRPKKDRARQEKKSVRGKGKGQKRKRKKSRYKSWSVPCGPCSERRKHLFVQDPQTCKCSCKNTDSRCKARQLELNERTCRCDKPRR
Summary of the method: (§4)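 Surface plasmon resonance solution affinity assay on heparin-coated CM4 chips. Buffer: HBS-EP (10 mM HEPES pH 7.4, 150 mM NaCl, 3.0 mM EDTA, 0.005% polysorbate 20). Kd is the mean of at least duplicate measurements ± SD.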

[12] = system: HUVEC; test: Cytotoxicity against HUVEC; type: cell-based; conditions: human
[13] = system: B16; test: Antitumor activity against mouse B16 cells transplanted in C57/BL6 mouse assessed as reduction in tumor volume at 30 mg/kg for 7 days measured on day 10; type: functional; conditions: read-out: TGI; summary of the method: as §1
[14] = molecular target: Fibroblast growth factor 1 (Homo sapiens, UniProt P05230); test: Binding affinity to FGF1 by surface plasmon-based solution affinity assay; summary of the method: as §4
[15] = Plasma clearance in Sprague-Dawley rat at 10 mg/kg, iv and 10 mg/kg, sc; type: ADME, organism-based; summary of the method: as §2
[16] = system: HUVEC; test: Inhibition of VEGF-induced HUVEC cell proliferation; type: functional, cell-based; conditions: Homo sapiens
Summary of the method: (§5)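 HUVECs seeded at 1–3 × 10^3 per well in EGM with 2% FBS and gentamicin. Proliferation driven by VEGF, FGF-1 or FGF-2; compound added typically at seven concentrations (1–50 μM) in triplicate. After 70 h, MTS reagent added for 2 h and A490 read. IC50 obtained from blank-subtracted curves.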

[17] = system: HUVEC; test: Inhibition of FGF2-induced HUVEC cell proliferation; type: functional, cell-based; conditions: Homo sapiens; summary of the method: as §5
[18] = system: HUVEC; test: Inhibition of FGF1-induced HUVEC cell proliferation; type: functional, cell-based; conditions: Homo sapiens; summary of the method: as §5
[19] = system: Aorta; test: Inhibition of angiogenesis in Sprague-Dawley rat aortic endothelium at 10 uM; type: functional, tissue-based; summary of the method: as §3
[20] = Apparent volume of distribution in Sprague-Dawley rat at 10 mg/kg, iv and 10 mg/kg, sc; type: ADME, organism-based; conditions: in vivo, read-out: Vz; summary of the method: as §2
[21] = Bioavailability in Sprague-Dawley rat at 10 mg/kg, sc; type: ADME, organism-based; conditions: in vivo; summary of the method: as §2

Fibroblast growth factor 2, sequence (P09038 143-288 limits assumed): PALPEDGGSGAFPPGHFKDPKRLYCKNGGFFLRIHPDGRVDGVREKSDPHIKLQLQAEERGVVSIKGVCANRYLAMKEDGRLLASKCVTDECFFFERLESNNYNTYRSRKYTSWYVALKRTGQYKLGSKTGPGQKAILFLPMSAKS
Fibroblast growth factor 1, sequence (P05230 whole entry): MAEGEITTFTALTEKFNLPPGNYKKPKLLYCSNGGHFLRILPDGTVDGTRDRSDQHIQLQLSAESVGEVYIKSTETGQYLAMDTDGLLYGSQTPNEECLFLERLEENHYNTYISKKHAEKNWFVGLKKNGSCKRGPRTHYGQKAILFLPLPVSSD

Molecule | Activity [1] | inhibition in vivo at 15 mg/kg [4] | half-life [5] | Kd [6] | Activity [8] | Ki [9] | half-life [10] | Kd [11] | LC50 [12] | inhibition in vivo at 30 mg/kg [13] | Time [2] | Kd [14] | clearance [15] | other results
MUPARFOSTAT SODIUM | > 500 s |  |  |  |  |  |  |  |  |  |  |  |  | TIME [2]: > 0.139 h; inhibition [3]: 58%
CCCCCCCCO[C@H]1O[C@H](COS(=O)(=O)[O-])[C@@H](OS(=O)(=O)[O-])[C@H](OS(=O)(=O)[O-])[C@@H]1O[C@H]1O[C@H](COS(=O)(=O)[O-])[C@@H](OS(=O)(=O)[O-])[C@H](O[C@H]2O[C@H](COS(=O)(=O)[O-])[C@@H](OS(=O)(=O)[O-])[C@H](O[C@H]3O[C@H](COS(=O)(=O)[O-])[C@@H](OS(=O)(=O)[O-])[C@H](O[C@H]4O[C@H](COS(=O)(=O)[O-])[C@@H](OS(=O)(=O)[O-])[C@H](OS(=O)(=O)[O-])[C@@H]4OS(=O)(=O)[O-])[C@@H]3OS(=O)(=O)[O-])[C@@H]2OS(=O)(=O)[O-])[C@@H]1OS(=O)(=O)[O-].[Na+].[Na+].[Na+].[Na+].[Na+].[Na+].[Na+].[Na+].[Na+].[Na+].[Na+].[Na+].[Na+].[Na+].[Na+].[Na+] | 124.4 s | 42% | 1.1 h | 82 nM | Toxic | 350 nM | 1.1 h | 1.5 nM | > 100000 nM | 94% | 250.8 s | 0.161 nM | 1.4 mL/min/kg | Activity [7]: Active
O=S(=O)([O-])OC[C@H]1O[C@H](OCc2ccccc2)[C@@H](O[C@H]2O[C@H](COS(=O)(=O)[O-])[C@@H](OS(=O)(=O)[O-])[C@H](O[C@H]3O[C@H](COS(=O)(=O)[O-])[C@@H](OS(=O)(=O)[O-])[C@H](O[C@H]4O[C@H](COS(=O)(=O)[O-])[C@@H](OS(=O)(=O)[O-])[C@H](OS(=O)(=O)[O-])[C@@H]4OS(=O)(=O)[O-])[C@@H]3OS(=O)(=O)[O-])[C@@H]2OS(=O)(=O)[O-])[C@@H](OS(=O)(=O)[O-])[C@@H]1OS(=O)(=O)[O-].[Na+].[Na+].[Na+].[Na+].[Na+].[Na+].[Na+].[Na+].[Na+].[Na+].[Na+].[Na+].[Na+] | 281.1 s |  |  | 129 nM | Toxic | 280 nM |  | 21 nM | > 100000 nM |  | 417.9 s | 0.24 nM |  | Activity [16]: Active; Activity [17]: Active; Activity [18]: Active; Activity [19]: Active
CCCCCCCCO[C@H]1O[C@H](COS(=O)(=O)[O-])[C@@H](OS(=O)(=O)[O-])[C@H](OS(=O)(=O)[O-])[C@@H]1O[C@H]1O[C@H](COS(=O)(=O)[O-])[C@@H](OS(=O)(=O)[O-])[C@H](O[C@H]2O[C@H](COS(=O)(=O)[O-])[C@@H](OS(=O)(=O)[O-])[C@H](O[C@H]3O[C@H](COS(=O)(=O)[O-])[C@@H](OS(=O)(=O)[O-])[C@H](OS(=O)(=O)[O-])[C@@H]3OS(=O)(=O)[O-])[C@@H]2OS(=O)(=O)[O-])[C@@H]1OS(=O)(=O)[O-].[Na+].[Na+].[Na+].[Na+].[Na+].[Na+].[Na+].[Na+].[Na+].[Na+].[Na+].[Na+].[Na+] | 79.5 s | 64% | 1.7 h | 160 nM | Toxic | 330 nM | 1.7 h | 18 nM | > 100000 nM | 86% | 96.7 s | 0.118 nM | 0.2 mL/min/kg | Vd [20]: 0.026 L/kg; bioavailability [21]: 67%

From ChEMBL document CHEMBL1157543, “Synthesis and biological evaluation of polysulfated oligosaccharide glycosides as inhibitors of angiogenesis and tumor growth” (J Med Chem, 2010)
